This is a sample that favours compounds with a hit; in the whole collection about 29% have one here.
CYP2C9 inhib – blocks human cytochrome P450 2C9. P11712. inhibition, % at 5 µM. CYP2C9 Supersomes, luciferin-H conversion, luminescence. hit rate 20% among 96,000. AID 777;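 active means blocking of liver enzyme CYP2C9 beyond about 50% at 5 µM, limit read from the data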
CYP2C19 act – activators of human cytochrome P450 2C19. recombinant CYP2C19, luciferin-H EGE luminescence; active compounds read high; 0 = fully inhibited enzyme, 1 = untreated enzyme. activation factor at 5 µM. 96,000 tested, under 10 active;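 active means activation factor of at least 2 at 5 µM in the primary screen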;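 further: 0 = wells with 2.5 mM tranylcypromine and 1 = vehicle-only wells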
Target sequence (P33261 whole entry, looked up): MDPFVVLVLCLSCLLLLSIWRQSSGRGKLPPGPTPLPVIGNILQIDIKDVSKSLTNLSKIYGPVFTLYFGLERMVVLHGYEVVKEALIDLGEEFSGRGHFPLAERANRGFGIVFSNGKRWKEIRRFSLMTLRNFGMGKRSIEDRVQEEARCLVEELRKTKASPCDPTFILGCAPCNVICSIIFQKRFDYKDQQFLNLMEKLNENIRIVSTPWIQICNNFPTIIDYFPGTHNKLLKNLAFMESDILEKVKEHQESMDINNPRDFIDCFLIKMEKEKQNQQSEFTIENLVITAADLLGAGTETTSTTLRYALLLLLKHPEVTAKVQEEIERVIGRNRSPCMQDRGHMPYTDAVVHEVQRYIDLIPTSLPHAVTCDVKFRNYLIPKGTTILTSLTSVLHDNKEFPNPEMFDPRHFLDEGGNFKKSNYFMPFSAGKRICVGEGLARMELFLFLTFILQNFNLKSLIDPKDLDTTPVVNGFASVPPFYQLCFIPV
CYP2C19 inhib – human CYP2C19 inhibition; P33261; CYP2C19 Supersomes, luciferin-H EGE luminescence, 30 min; inhibition, % at 5 µM; hit rate 21% among 96,000; AID 778;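 active means CYP2C19 inhibition above a set limit at 5 µM in the primary screen, cut at about 50% in these data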;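 further: plate controls were negative control wells for no effect and 2.5 mM tranylcypromine positive control for full effect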
Ecoli tolC – E. coli tolC mutant growth inhibition; growth inhibition, % at 10 µM (by protocol); hit rate 2.2% among 65,000; E. coli BW25113 tolC mutant growth, OD615; AID 573;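 active means growth inhibition at or above a cutoff equal to the mean over every tested compound plus 3 SD, cut at about 60% in these data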;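 further: growth measured after 20 h incubation at 37 °C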
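signal = optical density read at 615 nm | test system = E. coli ΔtolC::kan strain BW25113 | timing = 20 h compound exposure of bacteria at 37 °C | buffer or medium = LB medium plus 50 µg/mL kanamycin | compound dosing = 10 µM final, single dose | evaluation = % inhibition of E. coli growth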
CYP2C9 act – activators of human CYP2C9; P11712; hit rate 1.4% among 96,000; activation factor at 5 µM; recombinant CYP2C9, luciferin-H conversion, luminescence; active compounds read high; factor 1 = untreated enzyme, 0 = blocked;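 active means activation factor of 2 or more for CYP2C9 at a 5 µM dose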;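 further: 0 = sulfaphenazole-blocked wells and 1 = vehicle-only wells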
E coli WT exp – blocks growth of wild type E. coli BW25113; OD600 absorbance; growth inhibition, % at 100 µM; hit rate 0.15% among 98,000;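 active means growth inhibition above about 50% at one test dose, limit read from the data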;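 further: growth measured after 20 h incubation at 37 °C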
Active calls of the source: *; · = no result given.

SMILES	CYP2C9 inhib	CYP2C19 act	CYP2C19 inhib	Ecoli tolC	CYP2C9 act	E coli WT exp
CCOC(=O)c1c(-c2cccs2)csc1NC(=O)CCCC(=O)O	40	1	1	13	0.6	-4
CSC1=Nc2sc3c(c2C2=NCCN12)CC(C)(C)OC3	·	·	·	6	·	·
[O-][N+]12CCN(CC1)c1ccccc12	10	0.9	5	-12	0.9	6
O=S(=O)(Nc1ccncc1)c1ccccc1	7	1	0	-11	0.9	3
N#CC(c1ccc(F)cc1)c1ccc(C(=O)c2ccc(F)cc2)cc1 (stereo not given)	77*	0.5	46	·	0.2	-11
Cc1cc2c(s1)c1cnn(Cc3ccccc3F)c(=O)c1n2C	5	0.5	51*	-8	1	-3
Cc1cc(NS(=O)(=O)c2ccc(CC(C)C)cc2)no1	90*	0.3	72*	·	0.1	1
N#Cc1c(-c2ccco2)nc(NCC2CCCO2)[nH]c1=O (stereo not given)	3	1.2	-20	7	1	2
CCOC(=O)C1CN(c2cc3c(cc2F)c(=O)c(C(=O)O)cn3CC)OC1C(=O)OCC (stereo not given)	1	1.1	-5	98*	1	10
O=S(=O)(c1cccc(-c2nc3ccccc3s2)c1)N1CCCC1	79*	0.7	34	4	0.2	-1
Cc1ccc(O)c(C(=O)c2cc(C#N)c(=O)n(CC3CCCO3)c2)c1 (stereo not given)	47	0.3	66*	-12	0.5	-2
COc1ccccc1CNC(=O)COC(=O)c1ccc(NC(N)=O)cc1	-4	0.7	25	17	1	7
CCc1nc(NCCCn2ccnc2)c2oc3ccccc3c2n1	98*	0.1	91*	0	0	3
CCc1ccc(NC(=O)CS(=O)CC(=O)NCC2OCCc3ccccc32)cc1 (stereo not given)	74*	0.5	46	12	0.3	-1
CSCCOC(=O)C1=C(C)Nc2ccc(C)cc2S1	61*	0.5	50	·	0.4	1
O=C(CN1CCN(c2ccccc2)CC1)Nc1ccc(-n2cnnn2)cc1	-14	1.1	-14	-11	1.1	3
Cn1c(=O)n(C)c2cc(C(=O)O)ccc21	-22	1.2	-21	-13	1.2	2
COC(=O)c1nn(-c2ccccc2)c(Cl)c1/C=N/OCc1ccc(C)cc1	46	0.7	28	·	0.5	-12
c1cncc(-c2nc(-c3ccc4c(c3)OCO4)cs2)c1	37	0.3	69*	-5	0.6	-4
COc1ccc(-c2cc(CCCC(=O)NCCc3ccc(OC)cc3OC)no2)cc1	·	·	·	3	·	4
CCOC(=O)c1ccc(CNC(=O)c2n[nH]c(=O)c3ccccc23)o1	40	0.8	16	0	0.6	-9
O=C(NC(Cc1ccccc1)c1ccc2c(c1)OCCCO2)c1ccc(F)cc1 (stereo not given)	90*	0.4	64*	·	0.1	-12
COc1ccc(NC(=O)c2ccccc2NS(C)(=O)=O)cc1OC	57*	1	1	-16	0.4	-1
N#Cc1ccccc1N=C1CCCN1Cc1ccccc1	22	0.2	85*	12	0.8	2
FC(F)(F)c1cccc(Oc2cc(C(F)(F)F)nc(-c3ccccn3)n2)c1	17	1	3	·	0.8	-1
SMILES	CYP2C9 inhib	CYP2C19 act	CYP2C19 inhib	Ecoli tolC	CYP2C9 act	E coli WT exp
Cc1ccc2cc(CN(CC3CCCO3)S(=O)(=O)c3c(C)ccc4nsnc34)c(=O)[nH]c2c1 (stereo not given)	52*	1.1	-11	-18	0.5	8
Cc1ccc(C(C)C)c(OCCCN2CC(C)OC(C)C2)c1 (stereo not given)	-17	0.2	76*	-6	1.2	8
CNc1c([N+](=O)[O-])cnn1-c1ccc(Cl)cc1	17	0.6	42	·	0.8	0
Cc1ccc2c(c1)CN1CN2Cc2cc(C)ccc21	42	0.5	54*	7	0.6	3
COc1ccc(-n2nnnc2SC(C)C(N)=O)cc1 (stereo not given)	14	0.6	38	-9	0.9	-3
COc1ccc(N(CC(=O)Nc2ccc(S(=O)(=O)N3CCCCC3)cc2)S(C)(=O)=O)cc1OC	53*	0.8	18	·	0.5	-2
COc1ccc(CC(NC(C)=O)C(=O)NC2CCN(S(=O)(=O)c3ccccc3)CC2)cc1OC (stereo not given)	-42	1	-4	-13	1.4	-4
Cc1csc(OCc2ccc(C#N)cc2)n1	24	0.1	93*	-9	0.8	0
